Assay results as given in ChEMBL document CHEMBL4152223 (Eur J Med Chem, 2018).
Values after ≈ are worked out from the molar mass of the structure shown.

Assays:
[1] = test system: Mycobacterium tuberculosis; assay: Antimycobacterial activity against Mycobacterium tuberculosis H37Rv after 14 days; format: functional; details: 336 h
[2] = test system: Mycobacterium tuberculosis; assay: Antimycobacterial activity against Mycobacterium tuberculosis H37Rv after 21 days; format: functional; details: 504 h
Mycobacterium avium [3] = assay: Antimycobacterial activity against INH/RIF/OFX resistant Mycobacterium avium 330/88 after 14 days; format: functional; details: 330/88, 336 h
Mycobacterium avium [4] = assay: Antimycobacterial activity against INH/RIF/OFX resistant Mycobacterium avium 330/88 after 21 days; format: functional; details: 330/88, 504 h
Mycobacterium kansasii [5] = assay: Antimycobacterial activity against Mycobacterium kansasii 235/80 after 7 days; format: functional; details: 235/80, 168 h
Mycobacterium kansasii [6] = assay: Antimycobacterial activity against Mycobacterium kansasii 235/80 after 14 days; format: functional; details: 235/80, 336 h
Mycobacterium kansasii [7] = assay: Antimycobacterial activity against Mycobacterium kansasii 235/80 after 21 days; format: functional; details: 235/80, 504 h
Mycobacterium kansasii [8] = assay: Antimycobacterial activity against Mycobacterium kansasii 6509/96 after 7 days; format: functional; details: 6509/96, 168 h
Mycobacterium kansasii [9] = assay: Antimycobacterial activity against Mycobacterium kansasii 6509/96 after 14 days; format: functional; details: 6509/96, 336 h
Mycobacterium kansasii [10] = assay: Antimycobacterial activity against Mycobacterium kansasii 6509/96 after 21 days; format: functional; details: 6509/96, 504 h
HepG2 = assay: Cytotoxicity against human HepG2 cells assessed as reduction in cell viability by MTS assay; format: cell-based
Summary of the method: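 HepG2 human hepatocellular carcinoma cells (passage 2-4) were cultured in Eagle's MEM with 10% FBS, 1% L-glutamine and non-essential amino acids. Compounds were dissolved in DMSO and tested in triplicate at eight concentrations. Viability was read by colorimetric MTS tetrazolium reduction. Controls were 100% viability and 0% viability (10% DMSO). IC50 is the concentration reducing viability to 50% of control.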

Structure (SMILES)	MIC [1] [µM]	MIC [2] [µM]	MIC (Mycobacterium avium [3]) [µM]	MIC (Mycobacterium avium [4]) [µM]	MIC (Mycobacterium kansasii [5]) [µM]	MIC (Mycobacterium kansasii [6]) [µM]	MIC (Mycobacterium kansasii [7]) [µM]	MIC (Mycobacterium kansasii [8]) [µM]	MIC (Mycobacterium kansasii [9]) [µM]	MIC (Mycobacterium kansasii [10]) [µM]	IC50 (HepG2) [µM]
CCNc1nnc(-c2ccncc2)o1	> 1000	> 1000	> 1000	> 1000	1000 (≈ 190 µg/mL)	> 1000	> 1000	1000 (≈ 190 µg/mL)	> 1000	> 1000	–
CCCCCCCCNc1nnc(-c2ccncc2)o1	62.5 (≈ 17.1 µg/mL)	62.5 (≈ 17.1 µg/mL)	62.5 (≈ 17.1 µg/mL)	125 (≈ 34.3 µg/mL)	62.5 (≈ 17.1 µg/mL)	125 (≈ 34.3 µg/mL)	125 (≈ 34.3 µg/mL)	62.5 (≈ 17.1 µg/mL)	125 (≈ 34.3 µg/mL)	125 (≈ 34.3 µg/mL)	–
CCCCCCCCCNc1nnc(-c2ccncc2)o1	62.5 (≈ 18 µg/mL)	62.5 (≈ 18 µg/mL)	125 (≈ 36 µg/mL)	125 (≈ 36 µg/mL)	125 (≈ 36 µg/mL)	250 (≈ 72.1 µg/mL)	250 (≈ 72.1 µg/mL)	125 (≈ 36 µg/mL)	250 (≈ 72.1 µg/mL)	250 (≈ 72.1 µg/mL)	> 50
CCCCCCCCCCCCCCCNc1nnc(-c2ccncc2)o1	125 (≈ 46.6 µg/mL)	125 (≈ 46.6 µg/mL)	250 (≈ 93.1 µg/mL)	500 (≈ 186 µg/mL)	62.5 (≈ 23.3 µg/mL)	125 (≈ 46.6 µg/mL)	250 (≈ 93.1 µg/mL)	125 (≈ 46.6 µg/mL)	250 (≈ 93.1 µg/mL)	250 (≈ 93.1 µg/mL)	–
CCCCCCCCCCCCCCNC(=O)NNC(=O)c1ccncc1	32 (≈ 12 µg/mL)	62.5 (≈ 23.5 µg/mL)	125 (≈ 47.1 µg/mL)	125 (≈ 47.1 µg/mL)	32 (≈ 12 µg/mL)	62.5 (≈ 23.5 µg/mL)	62.5 (≈ 23.5 µg/mL)	32 (≈ 12 µg/mL)	62.5 (≈ 23.5 µg/mL)	62.5 (≈ 23.5 µg/mL)	> 50
CCCCCCCCCCNc1nnc(-c2ccncc2)o1	16 (≈ 4.84 µg/mL)	16 (≈ 4.84 µg/mL)	32 (≈ 9.68 µg/mL)	62.5 (≈ 18.9 µg/mL)	8 (≈ 2.42 µg/mL)	16 (≈ 4.84 µg/mL)	16 (≈ 4.84 µg/mL)	16 (≈ 4.84 µg/mL)	16 (≈ 4.84 µg/mL)	16 (≈ 4.84 µg/mL)	> 50
CCCCCCCCCCCCCCCCCCNc1nnc(-c2ccncc2)o1	125 (≈ 51.8 µg/mL)	250 (≈ 104 µg/mL)	500 (≈ 207 µg/mL)	500 (≈ 207 µg/mL)	250 (≈ 104 µg/mL)	250 (≈ 104 µg/mL)	250 (≈ 104 µg/mL)	250 (≈ 104 µg/mL)	500 (≈ 207 µg/mL)	500 (≈ 207 µg/mL)	–
CCCCCCCCCCCCCCCCNc1nnc(-c2ccncc2)o1	250 (≈ 96.6 µg/mL)	250 (≈ 96.6 µg/mL)	250 (≈ 96.6 µg/mL)	250 (≈ 96.6 µg/mL)	250 (≈ 96.6 µg/mL)	500 (≈ 193 µg/mL)	500 (≈ 193 µg/mL)	250 (≈ 96.6 µg/mL)	500 (≈ 193 µg/mL)	500 (≈ 193 µg/mL)	–
CNc1nnc(-c2ccncc2)o1	500 (≈ 88.1 µg/mL)	500 (≈ 88.1 µg/mL)	> 1000	> 1000	500 (≈ 88.1 µg/mL)	1000 (≈ 176 µg/mL)	> 1000	1000 (≈ 176 µg/mL)	1000 (≈ 176 µg/mL)	1000 (≈ 176 µg/mL)	–
CCCCCCCCCCCCCNC(=O)NNC(=O)c1ccncc1	32 (≈ 11.6 µg/mL)	62.5 (≈ 22.7 µg/mL)	125 (≈ 45.3 µg/mL)	125 (≈ 45.3 µg/mL)	16 (≈ 5.8 µg/mL)	32 (≈ 11.6 µg/mL)	62.5 (≈ 22.7 µg/mL)	32 (≈ 11.6 µg/mL)	62.5 (≈ 22.7 µg/mL)	62.5 (≈ 22.7 µg/mL)	> 100
CCCCCCCCCCCCCCNc1nnc(-c2ccncc2)o1	250 (≈ 89.6 µg/mL)	250 (≈ 89.6 µg/mL)	250 (≈ 89.6 µg/mL)	250 (≈ 89.6 µg/mL)	250 (≈ 89.6 µg/mL)	250 (≈ 89.6 µg/mL)	250 (≈ 89.6 µg/mL)	250 (≈ 89.6 µg/mL)	250 (≈ 89.6 µg/mL)	250 (≈ 89.6 µg/mL)	–
CCCCCCCCCCCCCCCCNC(=O)NNC(=O)c1ccncc1	32 (≈ 12.9 µg/mL)	62.5 (≈ 25.3 µg/mL)	125 (≈ 50.6 µg/mL)	125 (≈ 50.6 µg/mL)	32 (≈ 12.9 µg/mL)	62.5 (≈ 25.3 µg/mL)	62.5 (≈ 25.3 µg/mL)	32 (≈ 12.9 µg/mL)	62.5 (≈ 25.3 µg/mL)	62.5 (≈ 25.3 µg/mL)	> 50
